# From PubChem BioAssay
# Hits are enriched below; roughly 4.6% of the tested compounds scored in any of these assays.
# GPR7 antag – human neuropeptides B/W receptor 1 antagonism | 290,000 compounds, 1.1% hits | P48145 | AID 1861 | GPR7-expressing cells, fluorescence antagonist assay | inhibition, % at 4.4 µM; in the data active = inhibition above about 16%, passing the limit was not always enough;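 also: cells stimulated with the agonist NPW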
# TAAR1 ag – human TAAR1 agonism; CHO RD-HGA16 TAAR1, Fluo-8 calcium fluorescence; vehicle wells 0%, saturating PEA agonist 100%; activation, % at 3 µM; 360,000 compounds, 0.99% hits; AID 624467;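 active = activation above the mean activation of all test compounds in the run plus 3 SD, cut at about 38% in these data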
#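 Repeats: no replicates (n 1) | Material: CHO-derived RD-HGA16 cells with stable Gα16 and human TAAR1 | Technique: Kinetic Fluo-8 calcium fluorescence | Schedule: 17-24 h seeding, 75 min 37 °C dye, 30 min RT | Evaluation: % activation from peak over basal fluorescence ratio, DMSO-to-PEA scaled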
# TAAR1 antagonist – antagonists of human TAAR1 | 360,000 compounds, 1.5% hits | CHO RD-HGA16 TAAR1, Fluo-8 calcium fluorescence, antagonist | Q96RJ0 | AID 624466 | inhibition, % at 3 µM;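 active = inhibition above a per-plate cutoff, the mean inhibition of test compounds on that plate plus 3 SD, cut at about 49% in these data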
#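 Assay system: RD-HGA16 CHO cells with stable hTAAR1 and Gα16 / Reagent: EC80 β-phenethylamine stimulus / Doses: 3 µM, single point / Timing: dye loading 75 min at 37 °C, then 30 min room temperature / Measured by: Fluo-8 intracellular calcium dye fluorescence, real-time kinetic reads / Controls: vehicle wells and EC80 agonist wells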
# OX1R antag-1 – OX1R (human) antagonism | 330,000 compounds, 1.8% hits | O43613 | inhibition, % at 6.6 µM | OX1R-expressing cells, FRET antagonist read-out; in the data active = inhibition mostly above about 38%, no sharp cut-off; inactive = mostly below about 40%
# Target sequence (O43613 whole entry, looked up): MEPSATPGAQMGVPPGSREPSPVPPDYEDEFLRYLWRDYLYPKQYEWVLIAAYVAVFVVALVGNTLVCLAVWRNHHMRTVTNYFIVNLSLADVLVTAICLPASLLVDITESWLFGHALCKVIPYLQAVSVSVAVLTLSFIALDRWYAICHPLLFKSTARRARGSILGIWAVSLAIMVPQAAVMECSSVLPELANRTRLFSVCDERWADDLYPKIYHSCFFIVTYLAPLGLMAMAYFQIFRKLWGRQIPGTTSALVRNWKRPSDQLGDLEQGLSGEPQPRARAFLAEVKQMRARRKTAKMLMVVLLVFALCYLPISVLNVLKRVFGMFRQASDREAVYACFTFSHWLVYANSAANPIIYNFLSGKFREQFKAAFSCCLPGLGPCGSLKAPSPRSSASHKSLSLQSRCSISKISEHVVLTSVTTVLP
# CHO parental Ca – signal in parental CHO cells, OX1R antagonist counter-screen; parental CHO-K1, ATP-induced calcium, Fluo-8 fluorescence; inhibition, % at 5.6 µM; 330,000 compounds, 0.63% hits; AID 463079;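 active = inhibition above that plate's mean sample inhibition plus 3 SD, cut at about 26% in these data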
#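 Material – parental CHO cells · Reagent – ATP stimulus · Compound – single nominal dose of 5.6 µM per compound · Detection – Fluo-8 fluorescence · Read-out basis – percent inhibition of calcium signal · Controls – ATP-challenged DMSO wells low, unchallenged DMSO wells high · Repeats – no replicates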
# OX1R antag-2 – antagonists of human orexin 1 receptor; CHO/OX1R cells, Fluo-8 calcium fluorescence, orexin A; AID 434989; inhibition, % at 5 µM; O43613; 330,000 compounds, 0.43% hits;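 active = inhibition above its plate's threshold, mean inhibition of all tested compounds on the plate plus 3 SD, cut at about 37% in these data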
# Numbers stand for hits; – = inactive; · = no result given.
SMILES,GPR7 antag,TAAR1 ag,TAAR1 antagonist,OX1R antag-1,CHO parental Ca,OX1R antag-2
CCOC(=O)c1cn(-c2c(Cl)cccc2Cl)c2cc(Cl)c([N+](=O)[O-])cc2c1=O,–,–,–,–,–,–
OCC[C@@H]1C[C@H](O)[C@@H](O)[C@@]2(OCCc3cc(C(F)(F)F)ccc32)O1,·,–,–,·,·,·
Cc1ccc(S(=O)(=O)N2CCN(C(=O)c3cc(=O)[nH]c4ccccc34)CC2)c(C)c1,–,–,51,–,–,–
CCOc1ccc2oc(C(=O)NCC(C)(C)CN(C)C)c(C)c2c1,–,–,–,–,–,–
COc1ccc(S(=O)(=O)N2CCN(c3ccccn3)CC2)cc1[N+](=O)[O-],–,–,–,–,–,–
Cc1ccc(CNc2nc(-c3cccnc3)nc3ccccc23)cc1,–,–,–,–,–,–
O=C(CSc1nccn1-c1ccc(F)cc1)Nc1ccc2c(c1)OCO2,–,–,–,–,–,–
O=C(CSc1n[nH]c(-c2ccccc2)n1)c1ccc(O)c(O)c1,21,–,–,–,–,–
CCCCCN(C(=O)CCC(=O)OCC(=O)N(CC)C1CCCCC1)c1c(N)n(CCCC)c(=O)[nH]c1=O,·,–,–,–,–,–
CCOc1ccccc1C(=O)Nc1cccc2cccnc12,–,–,–,44,–,–
Cc1ccc(C)c(N=Nc2ccc(O)c3ncccc23)c1,–,–,–,–,37.3,–
Clc1ccc(CSc2nncn2-c2ccc3c(c2)OCCO3)cc1,19,–,–,–,–,–
O=C(Nc1ccccc1C(=O)OCC(=O)c1c[nH]c2ccccc12)c1ccco1,–,–,–,49.6,–,–
Cc1ccn2cc(-c3ccc4c(c3)NC(=O)CO4)nc2c1,16.9,–,–,–,–,–
CCN(c1ccccc1)S(=O)(=O)c1ccc(C(=O)N(C)CCc2ccc(OC)c(OC)c2)cc1,–,–,–,–,–,–
COc1ccc(NC(=O)c2cc(-c3cc(C)ccc3O)n[nH]2)cc1Cl,–,–,–,71,–,–
COc1cc(OC)cc(C(=O)N[C@H](C(=O)OCC(=O)Nc2cccc(F)c2)C(C)C)c1,21,–,–,–,–,–
CCOc1ccc(-c2cc(C(=O)Nc3ccc(C)c(NS(C)(=O)=O)c3)[nH]n2)c(C)c1,·,–,–,·,·,·
CCOC(=O)C1(C)CCN1C(=O)c1cccc(C#N)c1 (centres undefined),·,–,–,·,·,·
CN1CCN(C(=O)/C=C/c2ccc([N+](=O)[O-])cc2)CC1,–,–,–,61,–,–
CSc1ccc(/C=C(/NC(=O)c2ccco2)C(=O)N2CCCCCC2)cc1,–,–,–,–,–,–
CC(/C=N/NC(=O)c1sc(N)nc1C)=C\c1ccccc1,–,40,–,–,–,–
CN(CC(=O)Nc1c(Cl)cccc1Cl)C(=O)C1=COCCO1,·,–,–,–,–,–
COc1cccc(C(=O)NOCc2ccccc2)c1OC,·,–,–,–,–,–
COc1ccc(C(=O)/C=C2/C(=O)Nc3ccccc32)c(OC)c1,–,–,–,–,–,–
SMILES,GPR7 antag,TAAR1 ag,TAAR1 antagonist,OX1R antag-1,CHO parental Ca,OX1R antag-2
CNC(=O)c1cc(Oc2ccc(NC(=O)c3[nH]c(-c4ccccc4)c4c3C(=O)N(C)C4=O)cc2)ccn1,·,–,–,·,·,·
CCN(CC)Cc1c(O)ccc2c(-c3ccccc3)cc(=O)oc12,–,–,–,61,–,–
CCn1c(C)c(C(C)=O)c(N2CCN(C(c3ccccc3)c3ccccc3)CC2)nc1=S,–,–,50,–,–,–
Cc1ccc(S(=O)(=O)N2C[C@H]3C(=O)C[C@@H]4C(=O)N(c5ccccc5)C(=O)[C@@H]4[C@@H]3C[C@H]2c2cccc(Cl)c2)cc1,·,–,60,·,·,·
Cc1c(O)ccc2c(-c3ccccc3)cc(=O)oc12,–,–,–,–,–,–
Cc1ccc(S(=O)(=O)Nc2cc(S(=O)(=O)N3CCOCC3)ccc2NCC2CCCO2)cc1 (centres undefined),·,–,–,–,–,–
CCOC(=O)C1CCCN(S(=O)(=O)c2ccc(S(=O)(=O)N(CC)CC)cc2)C1 (centres undefined),–,–,–,–,51.1,47.5
CC1CC(C)CN(C(=O)CSc2nc(Cc3cccs3)nc3ccccc23)C1 (centres undefined),–,–,50,–,–,–
C/C(=N\NC(=O)c1nc2ccccn2c1C)c1cc2ccccc2o1,–,–,–,–,–,–
COc1ccc(Nc2ccc([N+](=O)[O-])c3nonc23)c(OC)c1,–,–,–,–,–,–
COc1cc(/C=C/C(=O)OCC(=O)Nc2ccc(S(N)(=O)=O)cc2)ccc1O,–,–,–,–,–,–
CC(C)Cn1c(N)c(C(=O)COC(=O)c2ccccc2F)c(=O)n(C)c1=O,17,–,–,–,–,–
CCO/N=C/c1ccc(OC)c(Oc2nc(OC)cc(OC)n2)c1,–,–,–,–,–,–
O=C(Nc1cccc(C(F)(F)F)c1)C(SCCO)c1ccccc1 (centres undefined),–,–,–,–,–,–
O=S(=O)(c1cc(-c2nc3ccccc3s2)ccc1Cl)N1CCOCC1,22.6,·,·,·,·,·
Cc1ccc(CC(=O)NCCCn2ccnc2)cc1,–,–,–,–,–,–
CCOC(=O)c1sc(NC(=O)c2sccc2C)cc1C,–,–,–,42.0,–,–
O=C(COC(=O)c1cccs1)c1ccc2c(c1)OCCO2,–,–,–,–,–,–
Cc1ccc(NC(=O)Nc2ccc3c(c2)N(C)C(=O)CS3)nc1,–,–,48.7,–,–,–
Nc1[nH]c(C(=O)c2ccccc2)c(-c2ccccc2C(F)(F)F)c1C(=O)c1cccs1,·,–,–,·,·,·
COc1cc(/C=N/N2C(=O)CSC2=S)cc(Br)c1O,–,62.3,–,·,·,·
c1ccc(-c2ccccc2OCCOCCN2CCc3ccccc3C2)cc1,15.8,–,–,–,–,–
COc1ccccc1CCNC(=O)C(=O)NCC1OCCCN1S(=O)(=O)c1cc(C)ccc1C (centres undefined),–,–,–,66,–,–
CCn1c2ccccc2c2cc(NC(=O)c3ccc(=O)oc3)ccc21,–,–,–,–,–,–
Cc1nn(-c2ccccc2)c(N)c1N=O,–,–,–,61,–,–
